Assay results published in ChEMBL document CHEMBL4251543, “Identification of potent tricyclic prodrug S1P1 receptor modulators” (Medchemcomm, 2017).

How the values were obtained:
[1] = Half life in rat; type: ADME, organism-based; settings: in vivo
[2] = Prodrug conversion in Lewis rat blood assessed as parent compound levels at 2 mg/kg, po after 24 hrs; type: ADME, organism-based; settings: in vivo, read-out: Drug metabolism
[3] = tested on: Rattus norvegicus; test: Immunosuppressive activity in Lewis rat assessed as reduction in blood lymphocytes count at 2 mg/kg, po after 4 hrs relative to control; type: functional; set-up: scale not given: the % may be the effect or the level left
In short: (§1)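 Oral dosing in Lewis rats, with PEG300 as vehicle, given as solution or suspension adjusted for free test article if salt forms are used. Blood sampled at several time points. Lymphocytes counted on a hematology analyzer. Result is the reduction in circulating lymphocyte percentage versus the vehicle group at each time, averaged per group (n = 2).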

[4] = Prodrug conversion in Lewis rat blood assessed as formation phosphate metabolite at 2 mg/kg, po after 24 hrs; type: ADME, organism-based; settings: in vivo
[5] = Prodrug conversion in Lewis rat blood assessed as formation phosphate metabolite at 2 mg/kg, po after 48 hrs; type: ADME, organism-based; settings: in vivo
[6] = Half life in Lewis rat at 2 mg/kg, po after 72 hrs; type: ADME, organism-based; settings: in vivo
[7] = Prodrug conversion in Lewis rat blood assessed as formation phosphate metabolite at 2 mg/kg, po after 4 hrs; type: ADME, organism-based; settings: in vivo
[8] = Prodrug conversion in Lewis rat blood assessed as parent compound levels at 2 mg/kg, po after 4 hrs; type: ADME, organism-based; settings: in vivo, read-out: Drug metabolism
[9] = organism: Mus musculus; test: Pulmonary toxicity in mouse assessed as increase in BAL protein levels at 5 times ED50; type: organism-based; settings: in vivo
[10] = tested on: Rattus norvegicus; test: Immunosuppressive activity in Lewis rat assessed as reduction in blood lymphocytes count at 2 mg/kg, po after 48 hrs relative to control; type: functional; set-up: scale not given: the % may be the effect or the level left; in short: as §1
[11] = Prodrug conversion in Lewis rat blood assessed as parent compound levels at 2 mg/kg, po after 48 hrs; type: ADME, organism-based; settings: in vivo, read-out: Drug metabolism
[12] = tested on: Rattus norvegicus; test: Immunosuppressive activity in Lewis rat assessed as reduction in blood lymphocytes count at 2 mg/kg, po after 24 hrs relative to control; type: functional; set-up: scale not given: the % may be the effect or the level left; in short: as §1
[13] = tested on: Rattus norvegicus; test: Immunosuppressive activity in po dosed Lewis rat assessed as reduction in blood lymphocytes after 24 hrs; type: functional; in short: as §1
[14] = organism: Mus musculus; test: Pulmonary toxicity in mouse assessed as increase in BAL protein levels at 15 times ED50; type: organism-based; settings: in vivo
[15] = organism: Mus musculus; test: Pulmonary toxicity in mouse assessed as increase in BAL protein levels at 20 times ED50 relative to control; type: organism-based; settings: in vivo

half-life [1] | concentration [2] | Drug metabolism [4] | Drug metabolism [5] | half-life [6] | Drug metabolism [7] | concentration [8] | concentration [11] | SMILES | Activity [3] | Activity [9] | Activity [10] | Activity [12] | ED50 [13] | Activity [14] | fold change (FC) [15]
162 h | – | – | – | – | – | – | – | CCCCCC[C@@H]1CCc2cc([C@H]3CC[C@](N)(CO)C3)ccc2C1 [BMS-986104] | – | – | – | – | – | – | –
– | 1.4 nM | 2.3 nM | < 1 nM | < 5 h | 15 nM | 9.1 nM | < 1 nM | CCCCSc1nc2c(s1)-c1ccc([C@H]3CC[C@](N)(CO)C3)cc1CC2 | 82% | Toxic | 16% | 48% | 2 mg/kg | Toxic | –
– | 140 nM | 58 nM | 18 nM | 20 h | 120 nM | 200 nM | 27 nM | CCCCOCCOc1nc2c(s1)-c1ccc([C@H]3CC[C@](N)(CO)C3)cc1CC2 | 79% | – | 82% | 87% | 0.25 mg/kg | – | 5
